Data reported in ChEMBL document CHEMBL1153397, “Argifin; efficient solid phase total synthesis and evaluation of analogues of acyclic peptide” (Bioorg Med Chem, 2009).
*1 amine or outer side, *2 acyl side, *3 side chain or, on linkers, in order; H or OH if unused. Where a SMILES comes first, the peptide text is derived from it. Side-chain parts run from the residue outwards. [ ]: non-standard residue; d: D form. The star is where a group is joined. NMeF = CN[C@@H](Cc1ccccc1)C(=O)O; CO = O=C([*:1])[*:2]; OAll = C=CCO*

Assays:
Chitinase A = Chitinase A (Serratia marcescens, UniProt P07254); assay: Displacement of 4-methylumbelliferydiacetyl-chitobiose from Serratia marcescens ChiA
In short: (§1)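 Crude S. marcescens chitinase diluted in 0.1 M phosphate pH 7.0 (ChiA x10, ChiB x40, ChiC1 x4) was mixed with inhibitor in MeOH, buffer and 80 μM (solution added) 4-MU-(GlcNAc)2, then incubated 5 min. Fluorescence (ex 355/em 460 nm) was read every 60 s. The 4-methylumbelliferone production rate was corrected for each inhibitor's quenching using inhibitor plus 4MU mixtures. IC50 came from sigmoidal dose-response fits.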

Chitinase B = target: T1, Chitinase B (Serratia marcescens, UniProt P11797); assay: Displacement of 4-methylumbelliferydiacetyl-chitobiose from Serratia marcescens ChiB; in short: as §1
T1 sequence (P11797 whole entry): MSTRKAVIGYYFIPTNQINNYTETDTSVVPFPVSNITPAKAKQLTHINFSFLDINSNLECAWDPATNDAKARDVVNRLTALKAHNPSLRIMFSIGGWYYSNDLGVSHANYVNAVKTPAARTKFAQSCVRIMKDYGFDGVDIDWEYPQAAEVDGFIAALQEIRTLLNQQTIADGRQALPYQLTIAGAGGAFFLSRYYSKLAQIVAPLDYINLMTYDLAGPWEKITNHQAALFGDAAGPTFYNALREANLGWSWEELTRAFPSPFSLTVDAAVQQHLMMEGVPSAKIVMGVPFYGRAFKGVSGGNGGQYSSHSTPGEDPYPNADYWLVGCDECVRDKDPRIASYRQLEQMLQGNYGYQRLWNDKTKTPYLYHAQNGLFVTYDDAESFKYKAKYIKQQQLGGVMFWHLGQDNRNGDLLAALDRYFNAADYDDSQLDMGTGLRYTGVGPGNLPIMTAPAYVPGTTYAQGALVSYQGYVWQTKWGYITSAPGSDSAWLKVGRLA

Chitinase C1 = target: T2, Chitinase C1 (Serratia marcescens, UniProt Q700B8); assay: Displacement of 4-methylumbelliferydiacetyl-chitobiose from Serratia marcescens ChiC; in short: as §1
T2 sequence (Q700B8 whole entry): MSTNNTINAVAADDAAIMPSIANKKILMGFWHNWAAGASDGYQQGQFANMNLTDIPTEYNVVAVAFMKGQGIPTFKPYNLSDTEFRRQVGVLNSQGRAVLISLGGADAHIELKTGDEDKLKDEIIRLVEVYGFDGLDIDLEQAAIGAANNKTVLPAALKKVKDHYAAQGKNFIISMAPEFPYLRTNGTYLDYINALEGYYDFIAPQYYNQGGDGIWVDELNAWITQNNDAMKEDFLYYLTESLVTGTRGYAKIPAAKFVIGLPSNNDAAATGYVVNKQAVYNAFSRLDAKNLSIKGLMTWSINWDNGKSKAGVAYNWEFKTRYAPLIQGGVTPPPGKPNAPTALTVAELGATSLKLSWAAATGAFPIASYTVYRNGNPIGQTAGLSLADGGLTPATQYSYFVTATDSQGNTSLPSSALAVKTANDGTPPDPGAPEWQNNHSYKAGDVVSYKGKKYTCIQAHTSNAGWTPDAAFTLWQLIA

Sequence of Chitinase A (P07254 whole entry): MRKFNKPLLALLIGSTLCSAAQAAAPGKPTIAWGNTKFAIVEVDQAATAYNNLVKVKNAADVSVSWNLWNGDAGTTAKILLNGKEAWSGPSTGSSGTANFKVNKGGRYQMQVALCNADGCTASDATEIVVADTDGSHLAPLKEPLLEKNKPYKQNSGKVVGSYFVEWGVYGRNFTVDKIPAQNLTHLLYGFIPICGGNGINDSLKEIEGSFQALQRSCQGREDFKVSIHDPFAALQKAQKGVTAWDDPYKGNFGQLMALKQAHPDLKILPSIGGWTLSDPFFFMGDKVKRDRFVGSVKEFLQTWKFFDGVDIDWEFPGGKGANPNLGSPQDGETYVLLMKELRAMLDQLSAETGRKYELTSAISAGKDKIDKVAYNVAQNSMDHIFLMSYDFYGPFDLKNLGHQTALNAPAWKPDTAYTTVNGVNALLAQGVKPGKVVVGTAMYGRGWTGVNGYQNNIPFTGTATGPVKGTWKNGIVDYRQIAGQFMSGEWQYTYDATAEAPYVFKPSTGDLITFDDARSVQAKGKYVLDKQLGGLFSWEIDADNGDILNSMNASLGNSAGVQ

SMILES | IC50 (Chitinase A) [µM] | IC50 (Chitinase B) [µM] | IC50 (Chitinase C1) [µM]
CNC(=O)NC(=N)NCCC[C@@H]1NC(=O)[C@@H](C)NC(=O)C[C@@H](C(=O)O)NC(=O)C[C@@H](C(=O)O)NC(=O)[C@H](Cc2ccccc2)N(C)C1=O [ARGIFIN] | 0.025 | 6.4 | > 30
CNC(=O)NC(=N)NCCC[C@H](NC(=O)[C@@H](C)NC(=O)[C@H](CC(=O)O)NC(C)=O)C(=O)N(C)[C@@H](Cc1ccccc1)C(=O)O | 8.4 | 30 | > 30
C=CCOC(=O)C[C@H](NC(=O)[C@H](Cc1ccccc1)N(C)C(=O)[C@H](CCCNC(=N)NC(=O)NC)NC(=O)[C@@H](C)NC(C)=O)C(=O)O | 0.025 | 0.091 | > 30
CNC(=O)NC(N)=NCCC[C@H](NC(=O)[C@@H](C)NC(=O)[C@H](CC(=O)O)NC(C)=O)C(=O)O | 32 | 110 | > 30
C=CCOC(=O)C[C@H](NC(=O)[C@H](Cc1ccccc1)N(C)C(=O)[C@H](CCCN=C(N)NC(=O)NC)NC(=O)[C@@H](C)NC(=O)[C@H](CC(=O)O)NC(C)=O)C(=O)O | 1.1 | 1 | > 30

Further lines, results first:

IC50 (Chitinase A) [µM] | IC50 (Chitinase B) [µM] | IC50 (Chitinase C1) [µM] | SMILES
6.6 | 64 | > 30 | CNC(=O)NC(N)=NCCC[C@H](NC(=O)[C@@H](C)NC(C)=O)C(=O)O
0.14 | 0.13 | > 30 | C=CCOC(=O)C[C@H](NC(=O)[C@H](Cc1ccccc1)N(C)C(=O)[C@H](CCCNC(=N)NC(=O)NC)NC(C)=O)C(=O)O (Ac-Arg([CO-NHMe])-[NMeF]-Asp(OAll)-OH)
0.75 | 3.7 | > 30 | CNC(=O)NC(=N)NCCC[C@H](NC(C)=O)C(=O)N(C)[C@@H](Cc1ccccc1)C(=O)O
0.09 | 2.7 | > 30 | CNC(=O)NC(=N)NCCC[C@H](NC(=O)[C@@H](C)NC(C)=O)C(=O)N(C)[C@@H](Cc1ccccc1)C(=O)O
31 | 260 | > 30 | CNC(=O)NC(=N)NCCC[C@H](NC(C)=O)C(=O)O
